# Test results: ChEMBL document CHEMBL1157852, “Modulation of doxorubicin activity in cancer cells by conjugation with fatty acyl and terpenyl hydrazones” (Eur J Med Chem, 2010)
# The source made the active and inactive calls. The rule behind the calls is not given here.
# Experiments:
# [1] = Cytotoxicity against human 518A2 cells assessed as increase in ROS production at 5 uM after 24 hrs by NBT reduction assay relative to control; type: functional
# Procedure, shortened: (§1)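 NBT assay. HL-60 cells (0.5×10⁶/mL) or trypsinised 518A2 cells (5×10⁴/mL) pre-incubated 24 h at 37 °C, then given compound at a final 5 µM for 24 or 72 h. Medium removed; cells incubated with 0.1% NBT for 1 h (HL-60) or 4 h (518A2). Diformazan dissolved in 2 M KOH/DMSO; A630 read against 405 nm. Given as % of untreated controls; double quadruplicates.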
# [2] = tested on: 518A2; test: Induction of apoptosis in human 518A2 cells assessed as appearance of intact mitochondria in cytosol at 5 uM after 18 hrs using JC1 dye relative to control; type: functional
# Procedure, shortened: (§2)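 Mitochondrial membrane potential measured with JC-1. Cells exposed to 5 µM compound for 6 or 18 h, pelleted at 400 g, stained with 0.2× JC-1 at 37 °C for 15 min (HL-60) or 35 min (518A2), washed and resuspended in PBS. Red fluorescence (ex 585/em 590 nm) and green (ex 510/em 527 nm) read; red/green ratio relative to untreated controls (100%). Mean ± SD, four independent experiments.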
# [3] = Cytotoxicity against human 518A2 cells after 72 hrs by MTT assay; type: functional, cell-based; conditions: 518A2, 72 h
# Procedure, shortened: (§3)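 MTT assay. Cells seeded and cultured 24 h, then exposed to compound for 24, 48 or 72 h. MTT added to a final 0.05% (HL-60, 518A2) or 0.1% (KB-V1, MCF-7) for 2 h. Formazan dissolved in 10% SDS/DMSO with 0.6% acetic acid; absorbance read at 570 nm against 630 nm background. Viability taken relative to untreated controls (100%). IC50 from concentration-response curves, mean ± SD of four independent experiments.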
# [4] = Cytotoxicity against human vinblastine-resistant KBV1 cells after 48 hrs by MTT assay; type: functional, cell-based; conditions: KB-V1, 48 h; procedure, shortened: as §3
# [5] = tested on: MCF7; test: Cytotoxicity against human topotecan-resistant MCF7 cells after 72 hrs by MTT assay; type: functional, cell-based; conditions: MCF7, 72 h; procedure, shortened: as §3
# [6] = Cytotoxicity against human vinblastine-resistant KBV1 cells after 24 hrs by MTT assay; type: functional, cell-based; conditions: KB-V1, 24 h; procedure, shortened: as §3
# [7] = Cytotoxicity against human vinblastine-resistant KBV1 cells after 72 hrs by MTT assay in presence of 24 mM ABC transporter inhibitor verapamil hydrochloride; type: functional, cell-based; conditions: KB-V1, 72 h, in the assay text read “24 uM” for “24 mM”
# Procedure, shortened: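 MTT viability assay on P-gp-overexpressing KB-V1/Vbl cells with 24 µM verapamil hydrochloride added before the compound; 72 h exposure. Formazan read at 570/630 nm relative to untreated controls. IC50 from concentration-response curves, mean ± SD of four independent experiments.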
# [8] = tested on: HL-60; test: Induction of apoptosis in human HL60 cells assessed as appearance of intact mitochondria in cytosol at 5 uM after 6 hrs using JC1 dye relative to control; type: functional; procedure, shortened: as §2
# [9] = tested on: HL-60; test: Cytotoxicity against human HL60 cells after 24 hrs by MTT assay; type: functional, cell-based; conditions: HL-60, 24 h; procedure, shortened: as §3
# [10] = tested on: HL-60; test: Induction of apoptosis in human HL60 cells assessed as increase of caspase 8 activity at 5 uM after 1 to 24 hrs by luminometric assay; type: functional, cell-based
# Procedure, shortened: (§4)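 HL-60 and 518A2 cells treated with 5 µM compound and sampled at intervals from 1 to 24 h. Lysed in 50 mM Tris-HCl pH 7.4, 150 mM NaCl, 1% Triton X-100 with protease inhibitors for 15 min at 4 °C, spun at 800 g. Protein measured by Bradford. Caspase-3/7, -8 and -9 activities read with luminogenic peptide substrates; reported as relative luminescence.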
# [11] = tested on: HL-60; test: Cytotoxicity against human HL60 cells after 48 hrs by MTT assay; type: functional, cell-based; conditions: HL-60, 48 h; procedure, shortened: as §3
# [12] = tested on: HL-60; test: Induction of apoptosis in human HL60 cells assessed as DNA ladder formation at 5 uM after 24 hrs by agarose gel electrophoresis; type: functional, cell-based
# Procedure, shortened: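 HL-60 cells incubated with 5 µM compound for 24 h, then examined for DNA ladder patterns.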
# [13] = tested on: MCF7; test: Cytotoxicity against human topotecan-resistant MCF7 cells after 48 hrs by MTT assay; type: functional, cell-based; conditions: MCF7, 48 h; procedure, shortened: as §3
# [14] = tested on: HL-60; test: Cytotoxicity against human HL60 cells assessed as increase in ROS production at 5 uM after 72 hrs by NBT reduction assay relative to control; type: functional; procedure, shortened: as §1
# [15] = tested on: MCF7; test: Cytotoxicity against human topotecan-resistant MCF7 cells after 72 hrs by MTT assay in presence of […] BCRP inhibitor fumitremorgin C; type: functional, cell-based; conditions: MCF7, 72 h
# Procedure, shortened: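 MCF-7/Topo cells grown in E-MEM with 2.2 g/L NaHCO₃, 110 mg/L sodium pyruvate and 5% FCS. Cells were seeded, cultured 24 h, given fumitremorgin C, then exposed to compound for 72 h. MTT was added (final 0.1%) for 2 h, medium discarded, and formazan dissolved in 10% SDS/DMSO with 0.6% acetic acid. A570 (630 background) read versus untreated controls; IC50 from concentration-response curves; four independent experiments, mean ± SD.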
# [16] = Cytotoxicity against human 518A2 cells after 48 hrs by MTT assay; type: functional, cell-based; conditions: 518A2, 48 h; procedure, shortened: as §3
# [17] = tested on: 518A2; test: Induction of apoptosis in human 518A2 cells assessed as increase of caspase 3 activity at 5 uM after 1 to 24 hrs by luminometric assay; type: functional, cell-based; procedure, shortened: as §4
# [18] = Cytotoxicity against human 518A2 cells after 24 hrs by MTT assay; type: functional, cell-based; conditions: 518A2, 24 h; procedure, shortened: as §3
# [19] = tested on: 518A2; test: Induction of apoptosis in human 518A2 cells assessed as increase of ratio of Bax to Bcl-2 mRNA expression at 5 uM after 6 to 18 hrs by RT-PCR analysis; type: functional, cell-based
# Procedure, shortened: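 518A2 cells exposed to 5 µM compound for 6 h or 18 h. bax and bcl-2 mRNA quantified by real-time PCR, normalised to GAPDH, and expressed as the bax/bcl-2 ratio.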
# [20] = tested on: 518A2; test: Induction of apoptosis in human 518A2 cells assessed as increase of caspase 9 activity at 5 uM after 1 to 24 hrs by luminometric assay; type: functional, cell-based; procedure, shortened: as §4
# [21] = tested on: 518A2; test: Induction of apoptosis in human 518A2 cells assessed as increase of caspase 9 activity at 5 uM after 2 hrs by luminometric assay; type: functional, cell-based; procedure, shortened: as §4
# [22] = Cytotoxicity against human vinblastine-resistant KBV1 cells after 72 hrs by MTT assay; type: functional, cell-based; conditions: KB-V1, 72 h; procedure, shortened: as §3
# [23] = Cytotoxicity against human 518A2 cells assessed as increase in ROS production at 5 uM after 72 hrs by NBT reduction assay relative to control; type: functional; procedure, shortened: as §1
# [24] = tested on: 518A2; test: Induction of apoptosis in human 518A2 cells assessed as increase of caspase 8 activity at 5 uM after 1 to 24 hrs by luminometric assay; type: functional, cell-based; procedure, shortened: as §4
# [25] = tested on: HL-60; test: Cytotoxicity against human HL60 cells after 72 hrs by MTT assay; type: functional, cell-based; conditions: HL-60, 72 h; procedure, shortened: as §3
# [26] = tested on: 518A2; test: Induction of apoptosis in human 518A2 cells assessed as appearance of intact mitochondria in cytosol at 5 uM after 6 hrs using JC1 dye relative to control; type: functional; procedure, shortened: as §2
# [27] = Ratio of IC50 for human vinblastine-resistant KBV1 cells in presence of […] ABC transporter inhibitor verapamil hydrochloride to IC50 for human vinblastine-resistant KBV1 cells; type: functional
# Procedure, shortened: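 MTT assay in P-gp-overexpressing KB-V1/Vbl cells grown in D-MEM with 10% FCS and antibiotics. Cells were seeded and cultured 24 h, verapamil hydrochloride was optionally added, and compound exposure ran 24, 48 or 72 h. MTT was added to 0.1% final for 2 h. After the medium was discarded, formazan was dissolved in 10% SDS/DMSO with 0.6% acetic acid and read at 570 nm (630 nm background). IC50 came from concentration-response curves, four independent experiments, and the ratio is IC50 with inhibitor over IC50 without.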
# [28] = tested on: MCF7; test: Cytotoxicity against human topotecan-resistant MCF7 cells after 24 hrs by MTT assay; type: functional, cell-based; conditions: MCF7, 24 h; procedure, shortened: as §3
# [29] = tested on: HL-60; test: Induction of apoptosis in human HL60 cells assessed as increase of caspase 9 activity at 5 uM after 1 to 24 hrs by luminometric assay; type: functional, cell-based
# Procedure, shortened: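 HL-60 leukaemia cells were treated with test compound and sampled at intervals from 1 to 24 h. Protein was measured by Bradford. Caspase-9 (Caspase-Glo 8 for line 1) was read from a luminogenic peptide substrate as relative luminescence.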
# [30] = tested on: HL-60; test: Cytotoxicity against human HL60 cells assessed as increase in ROS production at 5 uM after 24 hrs by NBT reduction assay relative to control; type: functional; procedure, shortened: as §1
# [31] = tested on: HL-60; test: Induction of apoptosis in human HL60 cells assessed as appearance of intact mitochondria in cytosol at 5 uM after 18 hrs using JC1 dye relative to control; type: functional; procedure, shortened: as §2
# [32] = tested on: HL-60; test: Induction of apoptosis in human HL60 cells assessed as increase of caspase 3 activity at 5 uM after 1 to 24 hrs by luminometric assay; type: functional, cell-based; procedure, shortened: as §4
smiles,measurement,setting,value
CCCCCCCCCCCCCCCCC(=O)N/N=C(\CO)[C@]1(O)Cc2c(O)c3c(c(O)c2[C@@H](O[C@H]2C[C@H](N)[C@H](O)[C@H](C)O2)C1)C(=O)c1c(OC)cccc1C3=O.Cl [DOXORUBICIN HEPTADECANOYL HYDRAZONE],Activity,[1],6.6%
same,Activity,[2],80%
same,IC50,[3],0.11 µM
same,IC50,[4],10.7 µM
same,IC50,[5],3 µM
same,IC50,[6],42.9 µM
same,IC50,[7],3.7 µM
same,Activity,[8],94%
same,IC50,[9],1.4 µM
same,Activity,[10],Active
same,IC50,[11],0.86 µM
same,Activity,[12],Active
same,IC50,[13],3.2 µM
same,Activity,[14],3.4%
same,IC50,[15],0.17 µM
same,IC50,[16],0.35 µM
same,Activity,[17],Active
same,IC50,[18],0.76 µM
same,Activity,[19],Active
same,Activity,[20],Active
same,Activity,[21],Active
same,IC50,[22],5.1 µM
same,Activity,[23],71.2%
same,Activity,[24],Active
same,IC50,[25],0.28 µM
same,Activity,[26],113%
same,Ratio IC50,[27],0.74
same,IC50,[28],5.9 µM
same,Activity,[29],Active
same,Activity,[30],2.8%
same,Activity,[31],59%
same,Activity,[32],Active
